Reference: ChEMBL document CHEMBL1154428, “Cloning, nucleotide sequencing, and analysis of the AcrAB-TolC efflux pump of Enterobacter cloacae and determination of its involvement in antibiotic resistance in a clinical isolate” (2007)
Converted amounts (≈) assume the structure as drawn.

Columns and labels:
Enterobacter cloacae [1] = assay: Antibacterial activity against drug-resistant AcrAB-TolC efflux pump deficient Enterobacter cloacae EcdeltaacrA isolate expressing pBGS18 plasmid by Etest; type: functional
Enterobacter cloacae [2] = assay: Antibacterial activity against drug-resistant AcrAB-TolC efflux pump deficient Enterobacter cloacae EcdeltaacrA isolate expressing pAP3 plasmid containing Enterobacter aerogenes acrR gene by Etest; type: functional
Enterobacter cloacae [3] = assay: Antibacterial activity against drug-resistant AcrAB-TolC efflux pump deficient Enterobacter cloacae EcdeltaacrA isolate in presence of 20 ug/ml efflux pump inhibitor Phe-Arg-beta-naphthylamide by Etest; type: functional
Enterobacter cloacae [4] = assay: Antibacterial activity against drug-resistant Enterobacter cloacae EcDC64 isolate expressing AcrAB-TolC efflux pump by Etest; type: functional
Enterobacter cloacae [5] = assay: Antibacterial activity against drug-resistant Enterobacter cloacae EcDC64 isolate expressing AcrAB-TolC efflux pump in presence of 20 ug/ml efflux pump inhibitor Phe-Arg-beta-naphthylamide by Etest
Enterobacter cloacae [6] = assay: Antibacterial activity against drug-resistant AcrAB-TolC efflux pump deficient Enterobacter cloacae EcdeltaacrA isolate expressing pACYC184 plasmid by Etest; type: functional
Enterobacter cloacae [7] = assay: Antibacterial activity against drug-resistant AcrAB-TolC efflux pump deficient Enterobacter cloacae EcdeltaacrA isolate by Etest; type: functional
Enterobacter cloacae [8] = assay: Antibacterial activity against drug-resistant AcrAB-TolC efflux pump deficient Enterobacter cloacae EcdeltaacrA isolate expressing pAP2 plasmid containing Enterobacter cloacae acrA gene by Etest; type: functional
Enterobacter cloacae [9] = assay: Antibacterial activity against drug-resistant AcrAB-TolC efflux pump deficient Enterobacter cloacae EcdeltaacrA isolate expressing pACYC184 plasmid by standard disk diffusion method; type: functional
How it was run: (§1)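 Standard disk diffusion on Mueller-Hinton agar with telithromycin, fusidic acid, novobiocin, nalidixic acid, rifampin and norfloxacin disks. The read-out is the inhibition zone diameter in mm. The acrA-deleted strain was complemented with acrA on pAP-2, and pACYC184 served as the empty vector.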

Enterobacter cloacae [10] = assay: Antibacterial activity against drug-resistant AcrAB-TolC efflux pump deficient Enterobacter cloacae EcdeltaacrA isolate in presence of 20 ug/ml efflux pump inhibitor Phe-Arg-beta-naphthylamide by standard disk diffusion method; type: functional; how it was run: as §1
Enterobacter cloacae [11] = assay: Antibacterial activity against drug-resistant AcrAB-TolC efflux pump deficient Enterobacter cloacae EcdeltaacrA isolate expressing pAP2 plasmid containing Enterobacter cloacae acrA gene by standard disk diffusion method; type: functional; how it was run: as §1
Enterobacter cloacae [12] = assay: Antibacterial activity against drug-resistant Enterobacter cloacae EcDC64 isolate expressing AcrAB-TolC efflux pump in presence of 20 ug/ml efflux pump inhibitor Phe-Arg-beta-naphthylamide by standard disk diffusion method; type: functional; how it was run: as §1
Enterobacter cloacae [13] = assay: Antibacterial activity against drug-resistant Enterobacter cloacae EcDC64 isolate expressing pAP3 plasmid containing Enterobacter aerogenes acrR gene by standard disk diffusion method
Enterobacter cloacae [14] = assay: Antibacterial activity against drug-resistant Enterobacter cloacae EcDC64 isolate expressing AcrAB-TolC efflux pump by standard disk diffusion method; type: functional; how it was run: as §1
Enterobacter cloacae [15] = assay: Antibacterial activity against drug-resistant AcrAB-TolC efflux pump deficient Enterobacter cloacae EcdeltaacrA isolate by standard disk diffusion method; type: functional; how it was run: as §1
Enterobacter cloacae [16] = assay: Antibacterial activity against drug-resistant Enterobacter cloacae EcDC64 isolate expressing pBGS18 plasmid by standard disk diffusion method

SMILES | MIC (Enterobacter cloacae [1]) | MIC (Enterobacter cloacae [2]) | MIC (Enterobacter cloacae [3]) | MIC (Enterobacter cloacae [4]) | MIC (Enterobacter cloacae [5]) | MIC (Enterobacter cloacae [6]) | MIC (Enterobacter cloacae [7]) | MIC (Enterobacter cloacae [8]) | inhibition zone (IZ) (Enterobacter cloacae [9]) | inhibition zone (IZ) (Enterobacter cloacae [10]) | inhibition zone (IZ) (Enterobacter cloacae [11]) | inhibition zone (IZ) (Enterobacter cloacae [12]) | inhibition zone (IZ) (Enterobacter cloacae [13]) | inhibition zone (IZ) (Enterobacter cloacae [14]) | inhibition zone (IZ) (Enterobacter cloacae [15]) | inhibition zone (IZ) (Enterobacter cloacae [16])
CN(C)[C@@H]1C(O)=C(C(N)=O)C(=O)[C@@]2(O)C(O)=C3C(=O)c4c(O)cccc4[C@@](C)(O)[C@H]3C[C@@H]12 [TETRACYCLINE] | > 256 µg/mL | 192 µg/mL (≈ 432 µM) | 1.5 µg/mL | > 256 µg/mL | 64 µg/mL | 64 µg/mL (≈ 144 µM) | 64 µg/mL (≈ 144 µM) | > 256 µg/mL |  |  |  |  |  |  |  | 
NCC[C@H](O)C(=O)N[C@@H]1C[C@H](N)[C@@H](O[C@H]2O[C@H](CN)[C@@H](O)[C@H](O)[C@H]2O)[C@H](O)[C@H]1O[C@H]1O[C@H](CO)[C@@H](O)[C@H](N)[C@H]1O [AMIKACIN] | 2 µg/mL (≈ 3.42 µM) | 1 µg/mL (≈ 1.71 µM) | 0.125 µg/mL | 2 µg/mL (≈ 3.42 µM) | 1.5 µg/mL | 0.5 µg/mL (≈ 0.854 µM) | 0.5 µg/mL (≈ 0.854 µM) | 2 µg/mL (≈ 3.42 µM) |  |  |  |  |  |  |  | 
CO/N=C(\C(=O)N[C@@H]1C(=O)N2C(C(=O)O)=C(COC(N)=O)CS[C@H]12)c1ccco1 [CEFUROXIME] | > 256 µg/mL | > 256 µg/mL | 48 µg/mL | > 256 µg/mL | > 256 µg/mL | > 256 µg/mL | > 256 µg/mL | > 256 µg/mL |  |  |  |  |  |  |  | 
NC[C@H]1O[C@H](O[C@H]2[C@H](O)[C@@H](O[C@H]3O[C@H](CO)[C@@H](O)[C@H](N)[C@H]3O)[C@H](N)C[C@@H]2N)[C@H](N)C[C@@H]1O [TOBRAMYCIN] | 1 µg/mL (≈ 2.14 µM) | 0.38 µg/mL (≈ 0.813 µM) | 0.047 µg/mL | 1.5 µg/mL (≈ 3.21 µM) | 0.5 µg/mL | 0.25 µg/mL (≈ 0.535 µM) | 0.125 µg/mL (≈ 0.267 µM) | 1.5 µg/mL (≈ 3.21 µM) |  |  |  |  |  |  |  | 
CCC[C@@H]1C[C@@H](C(=O)N[C@@H]([C@H]2O[C@H](SC)[C@H](O)[C@@H](O)[C@H]2O)[C@H](C)Cl)N(C)C1 [CLINDAMYCIN] | > 256 µg/mL | 32 µg/mL (≈ 75.3 µM) | 1 µg/mL | > 256 µg/mL | 6 µg/mL | 4 µg/mL (≈ 9.41 µM) | 2 µg/mL (≈ 4.71 µM) | > 256 µg/mL |  |  |  |  |  |  |  | 
CC(=O)NC[C@H]1CN(c2ccc(N3CCOCC3)c(F)c2)C(=O)O1 [LINEZOLID] | > 256 µg/mL | > 256 µg/mL | 0.5 µg/mL | > 256 µg/mL | 4 µg/mL | 4 µg/mL (≈ 11.9 µM) | 8 µg/mL (≈ 23.7 µM) | > 256 µg/mL |  |  |  |  |  |  |  | 
CCn1cc(C(=O)O)c(=O)c2ccc(C)nc21 [NALIDIXIC ACID] |  |  |  |  |  |  |  |  | 30 mm | 40 mm | 12 mm | 27 mm | 29 mm | 24 mm | 33 mm | 21 mm
Cc1onc(-c2ccccc2)c1C(=O)N[C@@H]1C(=O)N2[C@@H]1SC(C)(C)[C@@H]2C(=O)O [OXACILLIN] | > 256 µg/mL | > 256 µg/mL | 4 µg/mL | > 256 µg/mL | 48 µg/mL | > 256 µg/mL | 96 µg/mL (≈ 239 µM) | > 256 µg/mL |  |  |  |  |  |  |  | 
CCn1cc(C(=O)O)c(=O)c2cc(F)c(N3CCNCC3)cc21 [NORFLOXACIN] |  |  |  |  |  |  |  |  | 38 mm | 42 mm | 24 mm | 40 mm | 35 mm | 26 mm | 40 mm | 27 mm
CO[C@@H]1[C@@H](OC(N)=O)[C@@H](O)[C@H](Oc2ccc3c(O)c(NC(=O)c4ccc(O)c(CC=C(C)C)c4)c(=O)oc3c2C)OC1(C)C [NOVOBIOCIN] |  |  |  |  |  |  |  |  | 14 mm | 22 mm | 0 mm | 20 mm | 0 mm | 0 mm | 16 mm | 0 mm
CN(C)c1cc(NC(=O)CNC(C)(C)C)c(O)c2c1C[C@H]1C[C@H]3[C@H](N(C)C)C(O)=C(C(N)=O)C(=O)[C@@]3(O)C(O)=C1C2=O [TIGECYCLINE] | 0.38 µg/mL (≈ 0.649 µM) | 0.19 µg/mL (≈ 0.324 µM) | 0.064 µg/mL | 0.75 µg/mL (≈ 1.28 µM) | 0.125 µg/mL | 0.5 µg/mL (≈ 0.854 µM) | 0.125 µg/mL (≈ 0.213 µM) | 0.75 µg/mL (≈ 1.28 µM) |  |  |  |  |  |  |  | 
CO[C@@]1(NC(=O)Cc2cccs2)C(=O)N2C(C(=O)O)=C(COC(N)=O)CS[C@@H]21 [CEFOXITIN] | > 256 µg/mL | > 256 µg/mL | > 256 µg/mL | > 256 µg/mL | > 256 µg/mL | > 256 µg/mL | > 256 µg/mL | > 256 µg/mL |  |  |  |  |  |  |  | 
CO/N=C(\C(=O)N[C@@H]1C(=O)N2C(C(=O)O)=C(COC(C)=O)CS[C@H]12)c1csc(N)n1 [CEFOTAXIME] | > 256 µg/mL | > 256 µg/mL | 8 µg/mL | > 256 µg/mL | > 256 µg/mL | > 256 µg/mL | > 256 µg/mL | > 256 µg/mL |  |  |  |  |  |  |  | 
CC(C)(O/N=C(\C(=O)N[C@@H]1C(=O)N2C(C(=O)[O-])=C(C[n+]3ccccc3)CS[C@H]12)c1csc(N)n1)C(=O)O [CEFTAZIDIME] | > 256 µg/mL | > 256 µg/mL | 16 µg/mL | > 256 µg/mL | > 256 µg/mL | > 256 µg/mL | > 256 µg/mL | > 256 µg/mL |  |  |  |  |  |  |  | 
CC[C@H]1OC(=O)[C@H](C)[C@@H](O[C@H]2C[C@@](C)(OC)[C@@H](O)[C@H](C)O2)[C@H](C)[C@@H](O[C@@H]2O[C@H](C)C[C@H](N(C)C)[C@H]2O)[C@](C)(O)C[C@@H](C)C(=O)[C@H](C)[C@@H](O)[C@]1(C)O [ERYTHROMYCIN] | > 256 µg/mL | 48 µg/mL (≈ 65.4 µM) | 0.094 µg/mL | > 256 µg/mL | 1 µg/mL | 16 µg/mL (≈ 21.8 µM) | 12 µg/mL (≈ 16.4 µM) | 128 µg/mL (≈ 174 µM) |  |  |  |  |  |  |  | 
CCN1CCN(C(=O)N[C@@H](C(=O)N[C@@H]2C(=O)N3[C@@H]2SC(C)(C)[C@@H]3C(=O)O)c2ccccc2)C(=O)C1=O [PIPERACILLIN] | > 256 µg/mL | 96 µg/mL (≈ 185 µM) | 6 µg/mL | > 256 µg/mL | 192 µg/mL | > 256 µg/mL | 192 µg/mL (≈ 371 µM) | > 256 µg/mL |  |  |  |  |  |  |  | 
CC(=O)OCC1=C(C(=O)O)N2C(=O)[C@@H](NC(=O)Cc3cccs3)[C@H]2SC1 [CEPHALOTHIN] | > 256 µg/mL | > 256 µg/mL | > 256 µg/mL | > 256 µg/mL | > 256 µg/mL | > 256 µg/mL | > 256 µg/mL | > 256 µg/mL |  |  |  |  |  |  |  | 
O=C(N[C@H](CO)[C@H](O)c1ccc([N+](=O)[O-])cc1)C(Cl)Cl [CHLORAMPHENICOL] | 8 µg/mL (≈ 24.8 µM) | 1 µg/mL (≈ 3.09 µM) | 0.047 µg/mL | 8 µg/mL (≈ 24.8 µM) | 0.25 µg/mL | > 256 µg/mL | 0.5 µg/mL (≈ 1.55 µM) | > 256 µg/mL |  |  |  |  |  |  |  | 
